A short description of data set [1]: melting temperature; fluorescence melt of hairpins on a sequencing array, two-state fit, raised by 9.35 °C to match UV melts. The note with it: sodium 0.088 M. An outline of the steps:
(§1)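 In 50 mM Na-HEPES pH 8.0 containing 25 mM NaCl, hairpins from the library on a sequenced MiSeq flow cell were imaged for Cy3 fluorescence at 2.5 °C steps up to 60 °C, with Cy3 and quencher oligos annealed. After normalisation to pre-quench Cy3 and to control constructs, two-state fits with bootstrapping gave melting temperature and folding enthalpy. Four replicates were combined by inverse-variance weighting, and fitted temperatures were shifted up by 9.35 °C to match UV melts.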

Data set [2] is described as follows: folding enthalpy; higher = less favourable; fluorescence melt of hairpins on a sequencing array, two-state fit. The note with it: sodium 0.088 M. In short, it runs like this: as §1

Turning to GATCCACCATGGATC ((((((...)))))), the Tm in data set [1] was determined as 49.7 °C. Besides, the folding enthalpy in data set [2] is -37.4 kcal/mol.

Consider GCTAGCGAAAGCTGGAGC ((((((....)))..))), for which, in data set [1], the Tm amounted to 43.2 °C. Besides, the folding enthalpy in data set [2] is -14.1 kcal/mol.

With CGCGGAAGGGTCCGCG ((((((....)))))), the Tm in data set [1] amounted to 69.3 °C. Moreover, the folding enthalpy in data set [2] was -29.1 kcal/mol.

Turning to GCAGTCCCGAAAGGGTGC (((..(((....)))))), the Tm in data set [1] came to 43.5 °C. Further, the folding enthalpy in data set [2] was -15.3 kcal/mol.

With GGTCCACGAAAGTGCACC (((.(((....))).))), in data set [1], the Tm turned out to be 44.5 °C. For the same sequence, the folding enthalpy in data set [2] is -25.9 kcal/mol.

Regarding GGCCGCGAAAGCGGTGCC ((((((....)))..))), the Tm in data set [1] was found to be 55.7 °C. Besides, the folding enthalpy in data set [2] was -10 kcal/mol.

For GTGCTCGAAAGAGATCAC ((((((....)))..))), in data set [1], the Tm came out at 30.9 °C. The folding enthalpy in data set [2] is -13.6 kcal/mol.

As for GCGTGGGGAAACCTGCGC (((..((....))..))), the Tm in data set [1] was found to be 53.3 °C. In data set [2], the folding enthalpy was -37 kcal/mol.

In the case of GGGGCCGAAAGGCCGCCC ((((((....)))..))), the Tm in data set [1] came to 56.9 °C. Further, the folding enthalpy in data set [2] is -9.69 kcal/mol.

For GATCACGCCCGTGATC ((((((....)))))), in data set [1], the Tm is 60.6 °C. Also, the folding enthalpy in data set [2] is -39.8 kcal/mol.

For the sequence GATCAAGCCATTGATC ((((((....)))))), the Tm in data set [1] is 50.5 °C. In addition, the folding enthalpy in data set [2] is -48.9 kcal/mol.

Regarding GCGATAGGAAACTATCAC (.(((((....))))).), the Tm in data set [1] was 35.9 °C. Also, in data set [2], the folding enthalpy is -18.4 kcal/mol.

Turning to GTGGTTCGAAAGAACAC (((.(((....)))))), the Tm in data set [1] turned out to be 47.8 °C. For the same sequence, in data set [2], the folding enthalpy was -16.8 kcal/mol.

For GAGTTACCGAAAGGTCTC (((..(((....)))))), the Tm in data set [1] was determined as 29.4 °C. Also, the folding enthalpy in data set [2] was -16.9 kcal/mol.

For the sequence GCTGGCGAAAGCCCGAGC ((((((....)))..))), the Tm in data set [1] was 45.4 °C. In data set [2], the folding enthalpy is -14.3 kcal/mol.

On to GATCCCAGAAGGGATC ((((((....)))))), for which the Tm in data set [1] was determined as 60.4 °C. Moreover, the folding enthalpy in data set [2] is -34.7 kcal/mol.

As to GCTACAGGAAACTGTAGC (((((((....))))))), the Tm in data set [1] was 63.7 °C. In data set [2], the folding enthalpy was -47.9 kcal/mol.

GCGGTTCGAAAGAATCGC (((.(((....))).))): in data set [1], the Tm was determined as 66.4 °C. For the same sequence, in data set [2], the folding enthalpy was -43.4 kcal/mol.

For GTTTAGCGAAAGCTCAAC (((.(((....))).))), in data set [1], the Tm was 41.7 °C. Also, the folding enthalpy in data set [2] is -20.6 kcal/mol.

For GAATCCGAAAGGAAATTC ((((((....)))..))), the Tm in data set [1] amounted to 29.1 °C. Further, the folding enthalpy in data set [2] is -15.5 kcal/mol.

As to GATCTCGCGGGAGATC ((((((....)))))), in data set [1], the Tm was 52.4 °C. Also, the folding enthalpy in data set [2] is -33.1 kcal/mol.

In the case of GGGCCCGAAAGGGGTCCC ((((((....)))..))), in data set [1], the Tm turned out to be 66.2 °C. In data set [2], the folding enthalpy was -14.5 kcal/mol.

On to GAGTCACGAAAGTGTCTC (((.(((....))).))), for which the Tm in data set [1] stood at 49.8 °C. For the same sequence, the folding enthalpy in data set [2] is -30 kcal/mol.

Take GAGAACGAAAGTTGGCTC ((((((....)))..))): the Tm in data set [1] was found to be 30.6 °C. The folding enthalpy in data set [2] was -19.1 kcal/mol.

For CGGACGGAAACGTCCCCG ((((((....)))..))), the Tm in data set [1] turned out to be 34.7 °C. The folding enthalpy in data set [2] was -7.24 kcal/mol.

As to GGTTACGAAAGTAGCACC ((((((....)))..))), in data set [1], the Tm worked out at 31.7 °C. In data set [2], the folding enthalpy was -14.5 kcal/mol.

Regarding GTAGGACGAAAGTCTTAC (((.(((....))).))), the Tm in data set [1] came out at 47.7 °C. Moreover, the folding enthalpy in data set [2] was -26.2 kcal/mol.

In the case of GTAGCTGAAAAGCTAC ((((((....)))))), the Tm in data set [1] worked out at 60 °C. Also, the folding enthalpy in data set [2] is -37.9 kcal/mol.

Take GCCGACGAAAGTCGTGGC ((((((....)))..))): the Tm in data set [1] was 57 °C. Moreover, the folding enthalpy in data set [2] is -16.3 kcal/mol.

With GTGTTGTCGAAAGACCAC (((..(((....)))))), the Tm in data set [1] turned out to be 42.4 °C. For the same sequence, the folding enthalpy in data set [2] is -21.6 kcal/mol.

GTAAACCGAAAGGTGTAC (((.(((....))).))): the Tm in data set [1] was 46.2 °C. In addition, in data set [2], the folding enthalpy is -23.3 kcal/mol.

For CGCGGACTACTCCGCG ((((((....)))))), the Tm in data set [1] was determined as 69 °C. For the same sequence, the folding enthalpy in data set [2] is -30.9 kcal/mol.

Consider GGTTTACGAAAGTAACC (((.(((....)))))), for which the Tm in data set [1] was 44.2 °C. The folding enthalpy in data set [2] is -20.6 kcal/mol.

Consider GGGCTTGGAAACGAGCCC (((((.(....).))))), for which the Tm in data set [1] was determined as 59.2 °C. Further, the folding enthalpy in data set [2] was -51.4 kcal/mol.

Consider GCGTTTCGAAAGAACGC (((.(((....)))))), for which the Tm in data set [1] is 57.6 °C. In addition, in data set [2], the folding enthalpy is -33.8 kcal/mol.

As to GCACATCGAAAGATTGC (((.(((....)))))), the Tm in data set [1] was 46 °C. For the same sequence, the folding enthalpy in data set [2] is -27.9 kcal/mol.

Regarding GAACGTGGAAACACGCTC ((.((((....)))).)), the Tm in data set [1] was determined as 44 °C. In addition, in data set [2], the folding enthalpy is -18.2 kcal/mol.
